# Source: ChEMBL document CHEMBL1124947, “Cationic antiprotozoal drugs. Trypanocidal activity of 2-(4'-formylphenyl)imidazo[1,2-a]pyridinium guanylhydrazones and related derivatives of quaternary heteroaromatic compounds” (J Med Chem, 1990)
# Columns and labels:
# Format in all cases: functional
# Mus musculus [1] = experiment: Trypanocidal Activity at I.C.E. value 0.65 when administered subcutaneously.
# In short: (§1)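 Mice, in groups of five per dose, were given a standard inoculum of blood-stage T. rhodesiense that is lethal to all untreated controls, then dosed subcutaneously. Usually 11 dose levels were used (2^n × 0.42 mg/kg).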
# Mus musculus [2] = experiment: Trypanocidal Activity at I.C.E. value 0.47 when administered subcutaneously.
# In short: (§2)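 Blood-stage T. rhodesiense infection came from a standard inoculum lethal to all untreated mice. Drug was given by subcutaneous injection to groups of five mice. Survival beyond 30 days counted as cure. […] Sub-curative doses scored 0, and data were normalized at each dose.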
# Mus musculus [3] = experiment: Trypanocidal Activity at I.C.E. value 0.16 when administered subcutaneously.
# [4] = tested on: Trypanosoma brucei rhodesiense; experiment: In Vitro measurement of inhibition of thymidine uptake in cell culture of Trypanosoma rhodesiense; conditions: read-out: ID50 (the source's name)
# In short: (§3)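 Parasites harvested from infected rats and incubated 3 h across a drug concentration series, usually 0.1–100 µg/mL. Incorporation of radiolabeled thymidine measured. ID50 is the concentration (µg/mL) producing 50% inhibition.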
# [5] = tested on: Trypanosoma brucei rhodesiense; experiment: In Vitro measurement of inhibition of leucine uptake in cell culture of Trypanosoma rhodesiense; conditions: read-out: ID50 (the source's name)
# In short: (§4)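 Trypanosomes harvested from infected rats, cultured 3 h with several concentrations of drug, usually 0.1–100 µg/mL. Radiolabeled L-leucine uptake measured. ID50 is the concentration in µg/mL giving 50% inhibition of incorporation.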
# Mus musculus [6] = experiment: Trypanocidal Activity at I.C.E. value 0.36 when administered subcutaneously.
# Mus musculus [7] = experiment: Trypanocidal Activity at I.C.E. value 0.57 when administered perorally.
# Mus musculus [8] = experiment: Trypanocidal Activity at I.C.E. value 0.57 when administered subcutaneously.; in short: as §1
# Mus musculus [9] = experiment: Trypanocidal Activity at I.C.E. value 0.44 when administered subcutaneously.; in short: as §2
# Mus musculus [10] = experiment: Trypanocidal Activity at I.C.E. value 0.32 when administered subcutaneously.; in short: as §2
# Mus musculus [11] = experiment: Trypanocidal Activity at I.C.E. value 0.67 when administered subcutaneously.; in short: as §1
# Mus musculus [12] = experiment: Trypanocidal Activity at I.C.E. value 0.34 when administered subcutaneously.; in short: as §2
# Mus musculus [13] = experiment: Trypanocidal Activity at I.C.E. value 0.17 when administered subcutaneously.
# Mus musculus [14] = experiment: Trypanocidal Activity at I.C.E. value 0.52 when administered subcutaneously.; in short: as §2
# Mus musculus [15] = experiment: Trypanocidal Activity at I.C.E. value 0.71 when administered subcutaneously.; in short: as §1
# Mus musculus [16] = experiment: Trypanocidal Activity at I.C.E. value 0.45 when administered subcutaneously.; in short: as §2
# Mus musculus [17] = experiment: Trypanocidal Activity at I.C.E. value 0.29 when administered subcutaneously.; in short: as §2
# Mus musculus [18] = experiment: Trypanocidal Activity at I.C.E. value 0.38 when administered subcutaneously.; in short: as §2
# [19] = tested on: Trypanosoma brucei rhodesiense; experiment: In Vitro measurement of inhibition of Leucine uptake in cell culture of Trypanosoma rhodesiense.; conditions: read-out: ID50 (the source's name); in short: as §4
# [20] = tested on: Trypanosoma brucei rhodesiense; experiment: In Vitro measurement of inhibition of thymidine uptake in cell culture of Trypanosoma rhodesiense.; conditions: read-out: ID50 (the source's name); in short: as §3
smiles,measurement,setting,value
Br.C=CCNC(=N)N/N=C/c1ccc(-c2cn3ccccc3[n+]2C)cc1.[Br-],CD50,Mus musculus [1],0.2 mg/kg
Br.CC/N=C(\NCC)N/N=C/c1ccc(/C=C/c2cn3c(C)cccc3[n+]2C)cc1.[Br-],CD50,Mus musculus [1],0.4 mg/kg
Br.Cc1ccc2n(c1)cc(-c1ccc(/C=N/NC(=N)N3CCOCC3)cc1)[n+]2C.[Br-],CD50,Mus musculus [2],0.8 mg/kg
C[n+]1cscc1COc1ccc(/C=N/NC(=N)N2CCCC2)cc1.Cc1ccc(S(=O)(=O)O)cc1.Cc1ccc(S(=O)(=O)[O-])cc1,CD50,Mus musculus [3],13 mg/kg
same,IC50,[4],2.2 µg/mL
same,IC50,[5],0.7 µg/mL
Br.CC/N=C(\NCC)N/N=C/c1ccc(OCc2cn3cc(C)ccc3[n+]2C)cc1.[Br-],CD50,Mus musculus [6],1.6 mg/kg
Br.Cc1ccc2n(c1)cc(/C=C/c1ccc(/C=N/NC(=N)N)cc1)[n+]2C.[Br-],CD50,Mus musculus [1],0.8 mg/kg
Br.CCNC(=N)N/N=C/c1ccc(-c2cn3ccc(C)cc3[n+]2C)cc1.[Br-],CD50,Mus musculus [7],13 mg/kg
same,CD50,Mus musculus [8],0.1 mg/kg
Br.Cn1cc[n+](C)c1/C=C/c1ccc(/C=N/NC(=N)NO)cc1.[Br-],CD50,Mus musculus [2],0.8 mg/kg
Cc1ccc2n(c1)cc(-c1ccc(/C=N/Nc3nc(N)nc(N)n3)cc1)[n+]2C.[I-],IC50,[4],0.3 µg/mL
same,IC50,[5],> 10 µg/mL
Br.C[n+]1c(-c2ccc(/C=N/NC(=N)N3CCCCC3)cc2)cn2ccccc21.[Br-],CD50,Mus musculus [9],0.8 mg/kg
Cc1ccc(S(=O)(=O)[O-])cc1.Cn1cc[n+](C)c1/C=C/c1ccc(/C=N/NC(=O)c2ccc(N)cc2)cc1,CD50,Mus musculus [10],26 mg/kg
Br.CSC(=N)N/N=C/c1ccc(OCc2cn3ccccc3[n+]2C)cc1.[Br-],CD50,Mus musculus [9],26 mg/kg
same,IC50,[4],4.6 µg/mL
same,IC50,[5],3.3 µg/mL
Br.CCNC(=N)N/N=C/c1ccc(OCc2cn3cc(C)ccc3[n+]2C)cc1.[Br-],CD50,Mus musculus [11],0.4 mg/kg
C[n+]1c(COc2ccc(/C=N/NC(=N)N)cc2)cn2cc(C(F)(F)F)ccc21.Cc1ccc(S(=O)(=O)O)cc1.Cc1ccc(S(=O)(=O)[O-])cc1,CD50,Mus musculus [11],6.6 mg/kg
C[n+]1c(-c2ccc(C(N)=S)cc2)cn2ccccc21.Cc1ccc(S(=O)(=O)[O-])cc1,CD50,Mus musculus [12],53 mg/kg
Br.C[n+]1c(-c2ccc(/C=N/NC3=NCCCN3)cc2)cn2ccsc21.[Br-],CD50,Mus musculus [2],0.2 mg/kg
Br.C[n+]1c(COc2ccc(/C=N/NC(=N)NO)cc2)cn2ccccc21.[Br-],CD50,Mus musculus [8],0.4 mg/kg
Br.C[n+]1c(-c2ccc(/C=N/NC3=NCCN3)cc2)cn2ccsc21.[Br-],CD50,Mus musculus [9],0.8 mg/kg
same,IC50,[4],0.6 µg/mL
same,IC50,[5],0.8 µg/mL
Br.CCS(=O)(=O)c1ccc2n(c1)cc(-c1ccc(/C=N/NC(=N)N)cc1)[n+]2C.[Br-],CD50,Mus musculus [11],0.8 mg/kg
Br.C[n+]1c(-c2ccc(/C=N/NC3=NCCN3)cc2)c(Br)n2ccccc21.[Br-],CD50,Mus musculus [13],3.3 mg/kg
same,IC50,[4],0.7 µg/mL
same,IC50,[5],0.7 µg/mL
Br.Cc1ccn2cc(COc3ccc(/C=N/NC(=N)N)cc3)[n+](C)c2c1.[Br-],CD50,Mus musculus [7],6.6 mg/kg
same,CD50,Mus musculus [14],0.2 mg/kg
Br.Cc1ccn2cc(-c3ccc(/C=N/NC4=NCCCN4)cc3)[n+](C)c2c1.[Br-],CD50,Mus musculus [7],6.6 mg/kg
same,CD50,Mus musculus [11],0.1 mg/kg
same,IC50,[4],0.7 µg/mL
same,IC50,[5],1.1 µg/mL
Br.Cc1ccn2cc(COc3ccc(/C=N/NC(=N)N4CCCC4)cc3)[n+](C)c2c1.[Br-],CD50,Mus musculus [10],0.4 mg/kg
CCSc1ccc2n(c1)cc(-c1ccc(/C=N/Nc3nc(N)nc(N)n3)cc1)[n+]2C.Cc1ccc(S(=O)(=O)[O-])cc1,CD50,Mus musculus [15],1.6 mg/kg
same,IC50,[4],0.6 µg/mL
same,IC50,[5],> 10 µg/mL
Br.C[n+]1c(-c2ccc(/C=N/NC3=NCCN3)cc2)cn2c1CCCC2.[Br-],CD50,Mus musculus [9],0.4 mg/kg
Br.Cn1cc[n+](C)c1COc1ccc(/C=N/NC(=N)N)cc1.[Br-],CD50,Mus musculus [3],6.6 mg/kg
Br.CCNC(=N)N/N=C/c1ccc(OCc2cn3c(C)cccc3[n+]2C)cc1.[Br-],CD50,Mus musculus [14],0.4 mg/kg
Br.Cc1c(-c2ccc(/C=N/NC(=N)N3CCCC3)cc2)[n+](C)c2ccccn12.[Br-],CD50,Mus musculus [2],0.2 mg/kg
Br.C/N=C(/NC)N/N=C/c1ccc(OCc2cn3c(C)cccc3[n+]2C)cc1.[Br-],CD50,Mus musculus [10],3.3 mg/kg
Br.C=CC[n+]1c(-c2ccc(/C=N/NC(=N)N)cc2)cn2ccccc21.[Br-],CD50,Mus musculus [6],0.4 mg/kg
CC(=O)Nc1ccc(-c2cn3ccc4ccccc4c3[n+]2C)cc1.[Br-],CD50,Mus musculus [13],212 mg/kg
same,IC50,[4],3.2 µg/mL
same,IC50,[5],5.2 µg/mL
Br.Cc1c(-c2ccc(/C=N/NC(=N)N)cc2)[n+](C)c2ccccn12.[Br-],CD50,Mus musculus [16],0.2 mg/kg
Br.C[n+]1c(-c2ccc(/C=N/NC(=N)N)cc2)c([N+](=O)[O-])n2ccccc21.[Br-],IC50,[4],2.7 µg/mL
same,CD50,Mus musculus [17],3.3 mg/kg
same,IC50,[5],1.7 µg/mL
Br.COc1ccc2n(c1)cc(-c1ccc(/C=N/NC(=N)SC)cc1)[n+]2C.[Br-],CD50,Mus musculus [2],13 mg/kg
C[n+]1c(-c2ccc(/C=N/NC(=O)c3ccc(N)cc3)cc2)cn2ccccc21.Cc1ccc(S(=O)(=O)[O-])cc1,CD50,Mus musculus [8],0.8 mg/kg
Cc1ccc(S(=O)(=O)N/N=C/c2ccc(-c3cn4ccccc4[n+]3C)cc2)cc1.[Br-],CD50,Mus musculus [13],53 mg/kg
Br.Cn1c(COc2ccc(/C=N/NC3=NCCCN3)cc2)[n+](C)c2ccccc21.[Br-],CD50,Mus musculus [7],6.6 mg/kg
same,CD50,Mus musculus [14],1.6 mg/kg
same,IC50,[4],4.4 µg/mL
same,IC50,[5],> 10 µg/mL
Cc1ccc(S(=O)(=O)[O-])cc1.Cc1cccc2n1cc(-c1ccc(COc3ccc(/C=N/NC(=O)c4ccc(N)cc4)cc3)cc1)[n+]2C,CD50,Mus musculus [9],13 mg/kg
Br.CCSc1ccc2n(c1)cc(-c1ccc(/C=N/NC(=N)SC)cc1)[n+]2C.[Br-],CD50,Mus musculus [3],106 mg/kg
C[n+]1c(-c2ccc(/C=N/NC(=N)N)cc2)cn2ccsc21.Cc1ccc(S(=O)(=O)O)cc1.Cc1ccc(S(=O)(=O)[O-])cc1,CD50,Mus musculus [1],0.4 mg/kg
same,IC50,[4],1.4 µg/mL
same,IC50,[5],1.3 µg/mL
Br.C/N=C(/N/N=C/c1ccc(-c2cn3ccc(C)cc3[n+]2C)cc1)SC.[Br-],CD50,Mus musculus [18],26 mg/kg
C[n+]1c(-c2ccc(/C=N/NC(=N)NO)cc2)cn2ccsc21.Cc1ccc(S(=O)(=O)O)cc1.Cc1ccc(S(=O)(=O)[O-])cc1,CD50,Mus musculus [14],0.8 mg/kg
same,IC50,[4],2 µg/mL
same,IC50,[5],1.7 µg/mL
Br.C[n+]1c(COc2ccc(/C=N/NC(=N)N)cc2)cn2ccccc21.[Br-],CD50,Mus musculus [2],0.1 mg/kg
same,IC50,[4],0.8 µg/mL
same,IC50,[5],0.9 µg/mL
Cc1ccc(S(=O)(=O)O)cc1.Cc1ccc(S(=O)(=O)[O-])cc1.Cc1cccc2n1cc(/C=N/NC(=N)NO)[n+]2C,CD50,Mus musculus [13],106 mg/kg
Br.C/N=C(\NC)N/N=C/c1ccc(OCc2n(C)c3ccccc3[n+]2C)cc1.[Br-],CD50,Mus musculus [12],3.3 mg/kg
Br.C[n+]1c(-c2ccc(/C=N/NC(=N)NCCN3CCOCC3)cc2)cn2ccccc21.[Br-],CD50,Mus musculus [18],0.8 mg/kg
same,IC50,[19],11.7 µg/mL
same,IC50,[20],2.3 µg/mL
Cc1ccc2n(c1)cc(-c1ccc(/C=N/Nc3cc(N)[nH]n3)cc1)[n+]2C.[Br-],IC50,[4],> 10 µg/mL
same,CD50,Mus musculus [17],26 mg/kg
same,IC50,[5],> 10 µg/mL
C[n+]1c(-c2ccc(/C=N/Nc3cc(N)[nH]n3)cc2)cn2ccccc21.[Br-],CD50,Mus musculus [17],13 mg/kg
C[n+]1c(-c2ccc(C(=N)NO)cc2)cn2ccccc21.[Cl-],CD50,Mus musculus [17],53 mg/kg
Br.CC(Cc1ccncc1)NC(=N)N/N=C/c1ccc(-c2cn3ccccc3[n+]2C)cc1.[Br-] (configuration not stated),CD50,Mus musculus [18],0.8 mg/kg
Cc1ccc2n(c1)cc(-c1ccc(C(=N)NO)cc1)[n+]2C.[Cl-],CD50,Mus musculus [3],106 mg/kg
C[n+]1c(COc2ccc(/C=N/Nc3nc[nH]n3)cc2)cn2ccccc21.[Br-],IC50,[4],0.5 µg/mL
same,IC50,[5],> 10 µg/mL
Br.CC(Cc1c[nH]cn1)NC(=N)N/N=C/c1ccc(-c2cn3ccccc3[n+]2C)cc1.[Br-] (configuration not stated),CD50,Mus musculus [18],1.6 mg/kg
